Calls of active or inactive are those of the source. No cut-off for these calls is given here.
What was measured:
RAW264.7 [1] = test: Antiinflammatory activity in LPS-induced mouse RAW264.7 cells assessed as IL-6 levels at 5 uM pretreated for 2 hrs followed by LPS stimulation and measured after 6 hrs by ELISA (reference value: 472.3 +/- 25.8 pg/ml); format: functional
Procedure, shortened: (§1)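 RAW264.7 murine macrophages (DMEM, 10% serum, 37 °C, 5% CO2) seeded at 5 × 10^5 cells per well, pretreated 2 h with compound at 10, 5, 2.5 or 1.25 μM (DMSO 0.1% v/v), then LPS (E. coli 0127:B8) 100 ng mL−1 added. Supernatant TNF-α or IL-6 read by mouse ELISA kit after 6, 12 and 24 h. Mean ± SD, n = 3, three independent experiments.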

RAW264.7 [2] = test: Antiinflammatory activity in LPS-induced mouse RAW264.7 cells assessed as TNFalpha levels at 10 uM pretreated for 2 hrs followed by LPS stimulation and measured after 24 hrs by ELISA (reference value: 9653.7 +/- 377.3 pg/ml); format: functional; procedure, shortened: as §1
RAW264.7 [3] = test: Antiinflammatory activity in LPS-induced mouse RAW264.7 cells assessed as TNFalpha levels at 5 uM pretreated for 2 hrs followed by LPS stimulation and measured after 12 hrs by ELISA (reference value: 5313.7 +/- 420.9 pg/ml); format: functional; procedure, shortened: as §1
[4] = molecular target: MAP kinase p38 (Mus musculus) (UniProt P47811+O08911+Q9WUI1+Q9Z1B7); test: Inhibition of LPS-induced p38 MAPK phosphorylation in mouse RAW264.7 cells after 4 hrs by Western blot analysis; format: cell-based
Procedure, shortened: (§2)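 RAW264.7 cells at 2 × 10^6 per well given fresh medium with compound (10, 5, 2.5, 1.25 μM) plus LPS 500 ng mL−1 for 4 h. Lysed in IP buffer with 1 mM PMSF, protein by BCA. Run on 12.5% SDS-PAGE and blotted. Phospho and total ERK1/2 (Thr202/Tyr204), p38 (Thr180/Tyr182), IκBα (Ser32/36) and NF-κB p65 detected by ECL. Mean ± SD, n = 3.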

[5] = molecular target: Transcription factor p65 (Mus musculus) (UniProt Q04207); test: Inhibition of LPS-induced NFkappaB p65 phosphorylation in mouse RAW264.7 cells after 4 hrs by Western blot analysis; format: cell-based; procedure, shortened: as §2
Chain of Transcription factor p65 (Mus musculus) (Q04207 whole entry): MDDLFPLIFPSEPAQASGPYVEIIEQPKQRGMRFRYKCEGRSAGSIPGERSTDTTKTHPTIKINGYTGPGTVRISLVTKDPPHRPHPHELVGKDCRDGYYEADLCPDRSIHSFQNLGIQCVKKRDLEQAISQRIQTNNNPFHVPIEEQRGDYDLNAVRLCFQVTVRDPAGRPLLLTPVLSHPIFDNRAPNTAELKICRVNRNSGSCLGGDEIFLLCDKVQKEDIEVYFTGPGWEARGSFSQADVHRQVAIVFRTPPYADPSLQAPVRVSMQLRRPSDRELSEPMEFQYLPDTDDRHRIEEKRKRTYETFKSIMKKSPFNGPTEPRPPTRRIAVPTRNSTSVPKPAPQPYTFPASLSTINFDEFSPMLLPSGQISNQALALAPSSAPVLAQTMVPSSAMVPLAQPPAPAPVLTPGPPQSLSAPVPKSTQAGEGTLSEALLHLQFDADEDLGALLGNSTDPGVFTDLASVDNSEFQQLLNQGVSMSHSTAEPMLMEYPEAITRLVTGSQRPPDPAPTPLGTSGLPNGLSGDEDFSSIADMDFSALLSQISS

RAW264.7 [6] = test: Antiinflammatory activity in LPS-induced mouse RAW264.7 cells assessed as IL-6 levels at 10 uM pretreated for 2 hrs followed by LPS stimulation and measured after 24 hrs by ELISA (reference value: 1966.6 +/- 102.3 pg/ml); format: functional; procedure, shortened: as §1
RAW264.7 [7] = test: Antiinflammatory activity in LPS-induced mouse RAW264.7 cells assessed as TNFalpha levels at 2.5 uM pretreated for 2 hrs followed by LPS stimulation and measured after 6 hrs by ELISA (reference value: 4377.1 +/- 318.6 pg/ml); format: functional; procedure, shortened: as §1
Danio rerio [8] = test: In-vivo antiinflammatory activity in 4 days post fertilized zebrafish larvae harboring coronilla-eGFP/Lyc-dsRed assessed as reduction in macrophage recruitment to wounded tail at 5 to 20 uM measured after 3 to 6 hrs by fluorescence microscopic analysis; format: functional, organism-based
Procedure, shortened: (§3)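 Double transgenic neutrophil/macrophage reporter larvae (Coronilla-eGFP/Lyc-dsRed), 4 dpf, tail-cut. […] Neutrophils and macrophages gathering at the wound imaged by fluorescence microscopy at 3 and 6 h. 6–8 larvae per group. Uncut larvae serve as blank, untreated cut larvae as control.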

RAW264.7 [9] = test: Antiinflammatory activity in LPS-induced mouse RAW264.7 cells assessed as IL-6 levels at 5 uM pretreated for 2 hrs followed by LPS stimulation and measured after 24 hrs by ELISA (reference value: 1966.6 +/- 102.3 pg/ml); format: functional; procedure, shortened: as §1
[10] = Cytotoxicity against mouse RAW264.7 cells assessed as cell viability at 10 uM after 48 hrs by MTT assay (reference value: 100%); format: cell-based; settings: read-out: Activity
Procedure, shortened: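 RAW264.7 cells seeded at 4 × 10^3 per well, cultured overnight, exposed to compound (DMSO 0.1% v/v) for 48 h. MTT 0.5 mg mL−1 added for 4 h at 37 °C, formazan dissolved in DMSO, OD570 read. Viability relative to medium-only cells set as 100%. Mean ± SD (n = 5), three independent experiments.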

Danio rerio [11] = test: In-vivo antiinflammatory activity in 4 days post fertilized zebrafish larvae harboring coronilla-eGFP/Lyc-dsRed assessed as reduction in neutrophil recruitment to wounded tail at 5 to 20 uM measured after 3 to 6 hrs by fluorescence microscopic analysis; format: functional, organism-based; procedure, shortened: as §3
RAW264.7 [12] = test: Antiinflammatory activity in LPS-induced mouse RAW264.7 cells assessed as IL-6 levels at 1.25 uM pretreated for 2 hrs followed by LPS stimulation and measured after 6 hrs by ELISA (reference value: 472.3 +/- 25.8 pg/ml); format: functional; procedure, shortened: as §1
RAW264.7 [13] = test: Antiinflammatory activity in LPS-induced mouse RAW264.7 cells assessed as IL-6 levels at 1.25 uM pretreated for 2 hrs followed by LPS stimulation and measured after 12 hrs by ELISA (reference value: 1394 +/- 62.6 pg/ml); format: functional; procedure, shortened: as §1

| Structure (SMILES) | Activity (RAW264.7 [1]) | Activity (RAW264.7 [2]) | Activity (RAW264.7 [3]) | inhibition [4] | inhibition [5] | Activity (RAW264.7 [6]) | Activity (RAW264.7 [7]) | Activity (Danio rerio [8]) | Activity (RAW264.7 [9]) | viability at 48 h, 10 µM [10] | Activity (Danio rerio [11]) | Activity (RAW264.7 [12]) | Activity (RAW264.7 [13]) |
| --- | --- | --- | --- | --- | --- | --- | --- | --- | --- | --- | --- | --- | --- |
| CC1=C[C@H](O/C=C2/C(=O)O[C@@H]3c4ccccc4C[C@H]23)OC1=O | 387.1 pg/mL | 8660.7 pg/mL | 5036.1 pg/mL | Dose-dependent effect | Dose-dependent effect | 1002.2 pg/mL | 4276.9 pg/mL | Active | 1499.2 pg/mL | 100% | Active | 461.2 pg/mL | 1351.9 pg/mL |
| CC1=C[C@@H](O/C=C2/C(=O)O[C@H]3c4ccccc4C[C@@H]23)OC1=O | 410.3 pg/mL | 8796.7 pg/mL | 5079.1 pg/mL | Dose-dependent effect | Dose-dependent effect | 1061.3 pg/mL | 4307.9 pg/mL | Active | 1561.1 pg/mL | 99.2% | Active | 470.1 pg/mL | 1374.3 pg/mL |

From ChEMBL document CHEMBL4257465, “Strigolactones: a plant phytohormone as novel anti-inflammatory agents” (Medchemcomm, 2018)
